Assay outcomes: PubChem, The Scripps Research Institute Molecular Screening Center
GPR7 antagonist: blocks human GPR7 receptor signaling; P48145; GPR7-expressing cells, fluorescence antagonist assay; inhibition, % at 4.4 µM; 290,000 tested, 1.1% active; in the data active = inhibition above about 16%, passing the limit was not always enough;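 also: cells stimulated with the agonist NPW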
Target sequence (P48145 whole entry, looked up): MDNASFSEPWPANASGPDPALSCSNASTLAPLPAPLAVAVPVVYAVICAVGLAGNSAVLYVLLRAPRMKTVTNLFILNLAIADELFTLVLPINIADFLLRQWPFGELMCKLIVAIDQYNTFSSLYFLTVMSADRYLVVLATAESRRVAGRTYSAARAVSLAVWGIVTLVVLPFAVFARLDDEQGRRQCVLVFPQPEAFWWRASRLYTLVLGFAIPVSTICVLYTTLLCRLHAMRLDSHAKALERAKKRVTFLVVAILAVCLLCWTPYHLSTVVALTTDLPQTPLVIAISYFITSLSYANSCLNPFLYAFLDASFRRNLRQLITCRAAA
CHO parental Ca: counter-screen: ATP calcium response change in parental CHO cells; parental CHO-K1, ATP-induced calcium, Fluo-8 fluorescence; inhibition, % at 5.6 µM; 330,000 tested, 0.63% active; AID 463079;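 active = inhibition above that plate's mean sample inhibition plus 3 SD, cut at about 26% in these data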
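Material: parental CHO cells / Compound: single nominal dose of 5.6 µM per compound / Signal: Fluo-8 fluorescence / Replicates: singlicate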
OX1R antag-1: blocks the human orexin 1 receptor; O43613; CHO/OX1R cells, Fluo-8 calcium fluorescence, orexin A; inhibition, % at 5 µM; 330,000 tested, 0.43% active; AID 434989;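 active = inhibition above its plate's threshold, mean inhibition of all tested compounds on the plate plus 3 SD, cut at about 37% in these data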
OX1R antag-2: blocks the human orexin 1 receptor. inhibition, % at 6.6 µM. AID 485270. O43613. 330,000 tested, 1.8% active. OX1R-expressing cells, FRET antagonist read-out; in the data active = inhibition mostly above about 38%, no sharp cut-off; inactive = mostly below about 40%
TAAR1 antag: antagonists of human TAAR1; Q96RJ0; 360,000 tested, 1.5% active; inhibition, % at 3 µM; CHO RD-HGA16 TAAR1, Fluo-8 calcium fluorescence, antagonist;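 active = inhibition above a per-plate cutoff, the mean inhibition of test compounds on that plate plus 3 SD, cut at about 49% in these data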
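Material: CHO RD-HGA16 cells bearing hTAAR1; compound dosing: one-point dosing, 3 µM nominal final; schedule: dye loading 75 min at 37 °C, then 30 min room temperature; measured by: calcium fluorescence with Fluo-8; control set: vehicle and agonist controls; replication: n of 1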
TAAR1 ag: human TAAR1 agonism | Q96RJ0 | CHO RD-HGA16 TAAR1, Fluo-8 calcium fluorescence; vehicle wells 0%, saturating PEA agonist 100% | activation, % at 3 µM | 360,000 tested, 0.99% active;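 active = activation above the mean activation of all test compounds in the run plus 3 SD, cut at about 38% in these data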
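Test system: RD-HGA16 (CHO) cells co-expressing Gα16 and hTAAR1; dosing: one-point dosing at 3 µM (nominal); timing: 17-24 h seeding, 75 min 37 °C dye, 30 min RT; signal: kinetic Fluo-8 calcium fluorescence; read-out basis: % activation relative to PEA EC100 response; controls: DMSO and PEA EC100; replicates: n 1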
A number is an active result; 0 = inactive; - = not tested or not shown. An excerpt weighted towards active compounds, which were near 4.6% of everything screened.

SMILES	GPR7 antagonist	CHO parental Ca	OX1R antag-1	OX1R antag-2	TAAR1 antag	TAAR1 ag
COc1ccccc1C(=O)NCCC(=O)NCCC12CC3CC(CC(C3)C1)C2	0	0	0	0	0	0
Cc1ccccc1Nc1nc(N)nc(COC(=O)c2cccc(S(=O)(=O)NCc3ccccc3)c2)n1	0	0	0	0	55	0
O=C(c1[nH]c(C(F)(F)F)nc1-c1ccccc1)N1CCN(c2ncc(C(F)(F)F)cc2Cl)CC1	-	-	-	-	49	49
CCOc1ccc(CCNS(=O)(=O)c2c(C)nc3sccn3c2=O)cc1OCC	-	-	-	-	0	0
CCOC(=O)C1CCN(C(=O)c2cc3cc4ccc(OC)cc4nc3o2)CC1	0	0	0	0	0	0
O=c1oc2c3c4c(cc2c(C(F)(F)F)c1CCN1CCOCC1)CCCN4CCC3	0	0	0	0	0	41
Cc1cccc(C)c1OCC(=O)NNC(=S)NC(=O)C1CC1	0	0	0	0	0	48
O=C(NCCc1ccccc1)C1CCN(C(=O)N2CCOc3ccccc32)CC1	0	0	0	0	0	0
COc1ccc(NC(=O)C2Cc3c(-c4ccco4)ccnc3O2)cc1OC (stereo not drawn)	-	-	-	-	0	0
CC1CCCCN1C(=O)CCS(=O)(=O)c1cccc2nonc12 (stereo not drawn)	0	0	0	71	0	0
Cc1cccc2c3c([nH]c12)CCNC3	0	0	0	0	0	40
COc1cccc(O)c1CN1CCC(C(=O)Nc2ccc(Oc3cccnc3)cc2)CC1	0	0	0	0	0	0
O=C(N/N=C/c1ccc(OCc2ccccc2)cc1)c1cc[n+](Cc2ccccc2)cc1	0	0	0	0	0	0
NC(CCc1ccccc1)c1csc(Nc2ccc(C(=O)c3ccccc3)cc2)n1 (stereo not drawn)	-	-	-	-	0	40.8
Cc1ccc(S(=O)(=O)N2[C@@H](c3cccc(Cl)c3)C(C(=O)O)=CC[C@H]2c2ccc(Cl)cc2)cc1	-	0	0	74	52	0
COc1cccc(CNC(=O)c2ccccc2C(=O)NC(C)(C)C(=O)NCc2cccc(OC)c2)c1	0	0	0	0	0	0
CCOC(=O)c1cn(CC)c2cc(Cl)c([N+](=O)[O-])cc2c1=O	0	0	0	55	0	0
Cc1cc(CSc2ccccc2)ccc1NC(=O)c1cccc([N+](=O)[O-])c1	0	0	0	0	49	0
CCOc1ccc(Cn2nnc(C(=O)NCc3ccc(OC)cc3)c2N)cc1	0	0	0	0	0	49.5
CCOC(=O)c1ccc(-n2cccc2/C=C2\NC(=O)NC2=O)cc1	-	0	0	0	51	0
CC(C)Nc1ncnc2c1cnn2Cc1ccc(Cl)cc1	0	0	0	0	0	0
CS(=O)(=O)Nc1ccccc1C(=O)OCC(=O)N1CCC(c2ccccc2)=N1	-	0	0	62.8	0	0
CCOc1cc(NC(=S)NCCOC)c(OCC)cc1NC(=O)c1cccs1	0	0	0	0	0	0
NC(CCc1ccccc1)c1csc(Nc2ccc(C(=O)NCCO)cc2)n1 (stereo not drawn)	-	-	-	-	0	0
CN(CC(=O)Nc1ccccc1Cl)C(=O)COC(=O)c1ccc(-c2ccc(O)cc2)cc1	-	0	0	0	0	0
SMILES	GPR7 antagonist	CHO parental Ca	OX1R antag-1	OX1R antag-2	TAAR1 antag	TAAR1 ag
COC(=O)c1ccccc1S(=O)(=O)N(Cc1ccco1)Cc1cc2cc(OC)ccc2[nH]c1=O	0	0	0	41	0	0
O=C1C=CC(=O)N1c1cccc(-c2ccccc2)c1	0	0	45	0	69	0
CCOc1cc(/C=C2\CCCc3c2nc2ccccc2c3C(=O)O)ccc1OC	0	0	0	133.2	0	59.0
Cc1ccc(NC2=C(NCCO)C(=O)c3ccccc3C2=O)cc1	0	0	0	56	0	0
CC1=C(C)/C(=N\OS(=O)(=O)c2ccc(C)cc2)C=CC1=O	60	68	58	82	52	0
COc1cccc(/C=C2\CC(C)Cc3c2nc2ccccc2c3C(=O)O)c1OC (stereo not drawn)	0	0	0	75.4	0	0
Cc1ccc(S(=O)(=O)Nc2ccc(C(=O)N3CCCC3)cc2)cc1	0	0	0	0	0	0
O=C(O)C1CN(C(=O)c2cccc(Br)c2)C1	0	0	0	0	0	0
O=C(c1ccc(NS(=O)(=O)c2ccc(F)cc2)cc1)N1CCCCC1	-	0	0	0	0	0
N#CC(C#N)=C1C=CC=CN1/C(=C\c1ccco1)C(=O)c1ccc(Cl)cc1	0	90	62	88	0	0
COC(=O)c1sc(NC(=O)c2c(C)noc2C)nc1C	0	0	0	0	0	0
CCOC(=O)C1CCC(C(=O)OCC)N1c1ccc(C=O)cc1 (stereo not drawn)	-	-	-	-	0	0
COc1cc(/C=C2/C(=N)N3C=CSC3=NC2=O)ccc1OCCCOc1c(C)cccc1C	0	0	0	0	0	0
COc1ccc(/C=N/NC(=O)c2ccccc2OC)cc1COc1ccccc1[N+](=O)[O-]	0	0	0	0	51	0
c1csc(CNc2ccn3nc(-c4ccc(OCCN5CCOCC5)cc4)cc3n2)c1	-	-	-	-	0	0
Cc1cccc(C)c1N=C1C(=O)Nc2ccccc21	0	0	0	0	0	0
C=CCN(CC=C)C(=S)NC(=O)c1ccc(C)c(Br)c1	0	0	0	0	0	0
Cc1cccc(N2CCN(C(=O)C3CCC(=O)N(C4CC4)C3)CC2)c1C (stereo not drawn)	0	0	0	0	0	0
Cc1cc(C(=O)NC2CCCc3ccccc32)ccc1[N+](=O)[O-] (stereo not drawn)	0	0	0	0	0	0
O=C(NCCc1cccs1)C1CC(c2c(Cl)cccc2Cl)=NO1 (stereo not drawn)	0	0	0	0	0	46.6
Cc1ccc(C)c(S(=O)(=O)N2CCCOC2CNC(=O)C(=O)NCCc2ccco2)c1 (stereo not drawn)	0	0	0	63	0	0
CN(C)CCNC(=O)C(=O)NCC1OCCN1S(=O)(=O)c1cc(F)ccc1F (stereo not drawn)	0	0	0	0	0	0
O=C(Nc1cc(F)ccc1F)C1CCCN1S(=O)(=O)c1cccc2nsnc12 (stereo not drawn)	0	0	0	70	0	0
COc1ccc2[nH]c(=O)c(CN(Cc3cccs3)S(=O)(=O)c3c(C)ccc4nsnc34)cc2c1	0	0	0	0	55	0
Nc1nc(SCC(=O)Nc2ccc([N+](=O)[O-])cc2)[nH]c(=O)c1NC(=O)c1ccc(Br)cc1	0	0	0	0	0	0
COc1ccc(OC2C(=O)N(Cc3ccc4c(c3)OCO4)C2c2cccs2)cc1 (stereo not drawn)	0	41	58	0	56	0
CC(C)Cn1c(N)c(C(=O)COC(=O)Cc2cccc(C(F)(F)F)c2)c(=O)n(C)c1=O	-	55	0	0	0	0
Cn1c(=NC(=O)CS(=O)(=O)c2ccccc2)sc2ccccc21	-	0	0	0	0	0
Cc1cccn2c(=O)c3cc(C(=O)NCC4CCCO4)c(=N)n(C4CCCCC4)c3nc12 (stereo not drawn)	0	0	0	43.9	0	0
COC(=O)C1=C(C)N(Cc2ccccc2)C(=NCC(C)C)N[C@H]1c1cccc(F)c1	-	0	0	0	0	44
